Experimental data from ChEMBL document CHEMBL2412956, “Synthesis and biological activity evaluation of 5-pyrazoline substituted 4-thiazolidinones” (Eur J Med Chem, 2013).

Columns and labels:
MCF7 [1] = assay: Cytotoxicity against human MCF7 cells assessed as cell growth at 10 uM after 48 hrs by SRB assay relative to control; format: functional; settings: MCF7, 48 h, read-out: Activity
Method in brief: (§1)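 This was the NCI primary screen, with compound added once at 10⁻⁵ M and cultures incubated for 48 h. The endpoint was sulforhodamine B protein staining. Results are expressed as percent growth of treated cells relative to untreated control cells.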

T47D [2] = assay: Cytotoxicity against human T47D cells after 48 hrs by SRB assay; format: functional
Method in brief: (§2)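 NCI 60-cell-line panel, five 10-fold concentrations from 100 μM to 0.01 μM (10⁻⁴ to 10⁻⁸ M) with 48-h continuous exposure. Growth was read by SRB protein staining against time-zero and untreated controls. […] Values beyond the tested range are expressed as greater or less than the limit.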

NCI-H460 [3] = assay: Cytotoxicity against human NCI-H460 cells assessed as cell growth at 10 uM after 48 hrs by SRB assay relative to control; format: functional; settings: NCI-H460, 48 h, read-out: Activity
Method in brief: (§3)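 NCI 60-cell-line primary screen. Test agent added once at 10⁻⁵ M, cultures incubated 48 h, end point by sulforhodamine B protein staining read spectrophotometrically. Value is percent growth of treated cells relative to untreated control cells.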

CCRF-CEM = assay: Cytotoxicity against human CCRF-CEM cells assessed as cell growth at 10 uM after 48 hrs by SRB assay relative to control; format: functional; settings: read-out: Activity; method in brief: as §1
U-251 = assay: Cytotoxicity against human U251 cells after 48 hrs by SRB assay; format: functional; settings: U-251, 48 h; method in brief: as §2
HL-60(TB) [4] = assay: Cytotoxicity against human HL-60(TB) cells after 48 hrs by SRB assay; format: functional; settings: HL-60, 48 h
Method in brief: (§4)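 This was the NCI 60-cell-line five-dose screen, using 10-fold dilutions from 100 to 0.01 μM and continuous 48-h exposure. Growth was read by sulforhodamine B protein staining relative to time-zero and untreated controls. […] Where an endpoint was not reached, the value was given as beyond the range tested.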

SF-295 [5] = assay: Cytotoxicity against human SF295 cells after 48 hrs by SRB assay; format: functional; settings: SF-295, 48 h; method in brief: as §4
RPMI-8226 [6] = assay: Cytotoxicity against human RPMI8226 cells after 48 hrs by SRB assay; format: functional; settings: RPMI-8226, 48 h; method in brief: as §4
KM12 = assay: Cytotoxicity against human KM12 cells assessed as cell growth at 10 uM after 48 hrs by SRB assay relative to control; format: functional; settings: KM12, 48 h, read-out: Activity; method in brief: as §1
RPMI-8226 [7] = assay: Cytotoxicity against human RPMI8226 cells assessed as cell growth at 10 uM after 48 hrs by SRB assay relative to control; format: functional; settings: RPMI-8226, 48 h, read-out: Activity; method in brief: as §1
OVCAR-3 = assay: Cytotoxicity against human OVCAR3 cells after 48 hrs by SRB assay; format: functional; settings: OVCAR-3, 48 h; method in brief: as §4
NCI-H460 [8] = assay: Cytotoxicity against human NCI-H460 cells after 48 hrs by SRB assay; format: functional; settings: NCI-H460, 48 h; method in brief: as §4
PC-3 [9] = assay: Cytotoxicity against human PC3 cells after 48 hrs by SRB assay; format: functional; settings: PC-3, 48 h; method in brief: as §4
MOLT-4 [10] = assay: Cytotoxicity against human MOLT4 cells after 48 hrs by SRB assay; format: functional; settings: MOLT-4, 48 h; method in brief: as §4
A549 [11] = assay: Cytotoxicity against human A549 cells after 48 hrs by SRB assay; format: functional; settings: A549, 48 h; method in brief: as §4
SF-539 = assay: Cytotoxicity against human SF539 cells after 48 hrs by SRB assay; format: functional; settings: SF-539, 48 h; method in brief: as §4
SR [12] = assay: Cytotoxicity against human SR cells after 48 hrs by SRB assay; format: functional; method in brief: as §2
NCI-H322M = assay: Cytotoxicity against human NCI-H322M cells after 48 hrs by SRB assay; format: functional; method in brief: as §4
SK-MEL-5 = assay: Cytotoxicity against human SK-MEL-5 cells after 48 hrs by SRB assay; format: functional; settings: SK-MEL-5, 48 h; method in brief: as §2
[13] = Cytotoxicity against human Hs 578T cells after 48 hrs by SRB assay; format: functional; method in brief: as §4
A498 = assay: Cytotoxicity against human A498 cells after 48 hrs by SRB assay; format: functional; settings: A498, 48 h; method in brief: as §4
UACC-62 [14] = assay: Cytotoxicity against human UACC62 cells after 48 hrs by SRB assay; format: functional; settings: UACC-62, 48 h; method in brief: as §2
PC-3 [15] = assay: Cytotoxicity against human PC3 cells assessed as cell growth at 10 uM after 48 hrs by SRB assay relative to control; format: functional; settings: PC-3, 48 h, read-out: Activity; method in brief: as §1
HCT-116 = assay: Cytotoxicity against human HCT116 cells after 48 hrs by SRB assay; format: functional; settings: HCT-116, 48 h; method in brief: as §4
Trypanosoma cruzi = assay: Antitrypanosomal activity against […] form of Trypanosoma cruzi Y infected in monkey […] cells assessed as parasite growth inhibition after 15 hrs by trypan blue staining-based hemocytometric analysis; format: functional, organism-based
MOLT-4 [16] = assay: Cytotoxicity against human MOLT4 cells assessed as cell growth at 10 uM after 48 hrs by SRB assay relative to control; format: functional; settings: MOLT-4, 48 h, read-out: Activity; method in brief: as §1
K562 [17] = assay: Cytotoxicity against human K562 cells assessed as cell growth at 10 uM after 48 hrs by SRB assay relative to control; format: functional; settings: K562, 48 h, read-out: Activity; method in brief: as §1
DU-145 = assay: Cytotoxicity against human DU145 cells after 48 hrs by SRB assay; format: functional; settings: DU-145, 48 h; method in brief: as §4
SF-295 [18] = assay: Cytotoxicity against human SF295 cells assessed as cell growth at 10 uM after 48 hrs by SRB assay relative to control; format: functional; settings: SF-295, 48 h, read-out: Activity; method in brief: as §1
MDA-MB-435 [19] = assay: Cytotoxicity against human MDA-MB-435 cells assessed as cell growth at 10 uM after 48 hrs by SRB assay relative to control; format: functional; settings: MDA-MB-435, 48 h, read-out: Activity; method in brief: as §1
SR [20] = assay: Cytotoxicity against human SR cells assessed as cell growth at 10 uM after 48 hrs by SRB assay relative to control; format: functional; settings: read-out: Activity
Method in brief: (§5)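 Single-dose NCI screen: compound at 10⁻⁵ M added to tumor cell cultures and incubated for 48 h. The SRB protein-binding dye end point was read spectrophotometrically. Results are percent growth of treated cells relative to untreated controls.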

UACC-62 [21] = assay: Cytotoxicity against human UACC62 cells assessed as cell growth at 10 uM after 48 hrs by SRB assay relative to control; format: functional; settings: UACC-62, 48 h, read-out: Activity; method in brief: as §5
NCI-H522 = assay: Cytotoxicity against human NCI-H522 cells assessed as cell growth at 10 uM after 48 hrs by SRB assay relative to control; format: functional; settings: NCI-H522, 48 h, read-out: Activity; method in brief: as §1
HCT-15 = assay: Cytotoxicity against human HCT15 cells after 48 hrs by SRB assay; format: functional; settings: HCT-15, 48 h; method in brief: as §4
A549 [22] = assay: Cytotoxicity against human A549 cells assessed as cell growth at 10 uM after 48 hrs by SRB assay relative to control; format: functional; settings: A549, 48 h, read-out: Activity; method in brief: as §1
BT-549 [23] = assay: Cytotoxicity against human BT549 cells assessed as cell growth at 10 uM after 48 hrs by SRB assay relative to control; format: functional; settings: BT-549, 48 h, read-out: Activity; method in brief: as §3
BT-549 [24] = assay: Cytotoxicity against human BT549 cells after 48 hrs by SRB assay; format: functional; settings: BT-549, 48 h; method in brief: as §4
T47D [25] = assay: Cytotoxicity against human T47D cells assessed as cell growth at 10 uM after 48 hrs by SRB assay relative to control; format: functional; settings: read-out: Activity; method in brief: as §5
Hs-578T = assay: Cytotoxicity against human Hs578T cells assessed as cell growth at 10 uM after 48 hrs by SRB assay relative to control; format: functional; settings: read-out: Activity; method in brief: as §3
MCF7 [26] = assay: Cytotoxicity against human MCF7 cells after 48 hrs by SRB assay; format: functional; settings: MCF7, 48 h; method in brief: as §4
HL-60(TB) [27] = assay: Cytotoxicity against human HL-60(TB) cells assessed as cell growth at 10 uM after 48 hrs by SRB assay relative to control; format: functional; settings: HL-60, 48 h, read-out: Activity; method in brief: as §1
K562 [28] = assay: Cytotoxicity against human K562 cells after 48 hrs by SRB assay; format: functional; settings: K562, 48 h; method in brief: as §4
MDA-MB-435 [29] = assay: Cytotoxicity against human MDA-MB-435 cells after 48 hrs by SRB assay; format: functional; settings: MDA-MB-435, 48 h; method in brief: as §4
HOP-92 = assay: Cytotoxicity against human HOP92 cells after 48 hrs by SRB assay; format: functional; settings: HOP-92, 48 h; method in brief: as §4
LOX IMVI = assay: Cytotoxicity against human LOXIMVI cells assessed as cell growth at 10 uM after 48 hrs by SRB assay relative to control; format: functional; settings: read-out: Activity; method in brief: as §1

## O=C1NC(=O)/C(=C/C(=O)N2N=C(c3ccc4ccccc4c3)CC2c2ccc(Cl)cc2)S1 (configuration not stated)
MCF7 [1]
  growth at 10 µM: 34.4%
T47D [2]
  GI50: 1.53 µM
  TGI: 9.4 µM
NCI-H460 [3]
  growth at 10 µM: 25.9%
CCRF-CEM
  growth at 10 µM: 16.7%
U-251
  GI50: 2.58 µM
  TGI: 13.2 µM
HL-60(TB) [4]
  GI50: 3.2 µM
  TGI: 6.48 µM
SF-295 [5]
  GI50: 2.45 µM
  TGI: 9.12 µM
RPMI-8226 [6]
  GI50: 1.97 µM
  TGI: 5.88 µM
KM12
  growth at 10 µM: 25.8%
RPMI-8226 [7]
  growth at 10 µM: 2.48%
OVCAR-3
  GI50: 2.9 µM
  TGI: 10.6 µM
NCI-H460 [8]
  GI50: 1.89 µM
  TGI: 4.7 µM
PC-3 [9]
  GI50: 4.94 µM
  TGI: 100 µM
MOLT-4 [10]
  GI50: 1.64 µM
A549 [11]
  GI50: 3.06 µM
  TGI: 100 µM
SF-539
  GI50: 2.43 µM
  TGI: 5.79 µM
SR [12]
  GI50: 1.98 µM
  TGI: 5.92 µM
NCI-H322M
  GI50: 2.89 µM
  TGI: 100 µM
SK-MEL-5
  GI50: 2.09 µM
  TGI: 22.5 µM
[13]
  GI50: 1.94 µM
  TGI: 8.26 µM
A498
  GI50: 1.41 µM
  TGI: 5.38 µM
UACC-62 [14]
  GI50: 2.66 µM
  TGI: 12.8 µM
PC-3 [15]
  growth at 10 µM: 36%
HCT-116
  GI50: 3.01 µM
  TGI: 13.9 µM
Trypanosoma cruzi
  IC50: 0.3 µM
MOLT-4 [16]
  growth at 10 µM: 11.5%
K562 [17]
  growth at 10 µM: 24.6%
DU-145
  GI50: 4.27 µM
  TGI: 100 µM
SF-295 [18]
  growth at 10 µM: -5.27%
MDA-MB-435 [19]
  growth at 10 µM: 39.5%
SR [20]
  growth at 10 µM: 10.6%
UACC-62 [21]
  growth at 10 µM: 32.8%
NCI-H522
  growth at 10 µM: 23.2%
HCT-15
  GI50: 2.41 µM
  TGI: 100 µM
A549 [22]
  growth at 10 µM: 30%
BT-549 [23]
  growth at 10 µM: 34.2%
BT-549 [24]
  GI50: 2.16 µM
  TGI: 7.75 µM
T47D [25]
  growth at 10 µM: 39.3%
Hs-578T
  growth at 10 µM: 35.6%
MCF7 [26]
  GI50: 2.53 µM
  TGI: 14.1 µM
HL-60(TB) [27]
  growth at 10 µM: 13.5%
K562 [28]
  GI50: 1.9 µM
  TGI: 11.2 µM
MDA-MB-435 [29]
  GI50: 2.7 µM
  TGI: 16.5 µM
HOP-92
  GI50: 1.17 µM
  TGI: 9.72 µM

## COc1ccc(C2CC(c3ccccc3)=NN2C(=O)/C=C2\SC(=O)NC2=O)cc1 (configuration not stated)
RPMI-8226 [7]
  growth at 10 µM: 58.9%
K562 [17]
  growth at 10 µM: 58.2%
SR [20]
  growth at 10 µM: 39.1%
LOX IMVI
  growth at 10 µM: 55.7%
